Experimental data reported in ChEMBL document CHEMBL1135694, “Optimization of alkylidene hydrazide based human glucagon receptor antagonists. Discovery of the highly potent and orally available 3-cyano-4-hydroxybenzoic acid [1-(2,3,5,6-tetramethylbenzyl)-1H-indol-4-ylmethylene]hydrazide” (J Med Chem, 2002).

How the values were obtained:
[1] = target: Glucagon receptor (Rattus norvegicus) (UniProt P30082); test: (§1) In vitro binding affinity towards rat glucagon receptor
[2] = Turnover in rat liver microsomes; format: ADME, Microsome
Procedure, shortened: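 Rat liver microsomes (0.331 mg/mL protein) with 10 µM compound, 1 mM UDP-GA and 1 mM NADPH in KH2PO4 buffer, pH 7.4, at 37 °C. Sampled at 0-30 min (n = 3), stopped with MeCN. Rate was taken from parent disappearance by LC-MS.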

[3] = Oral bioavailability in dog; format: ADME, organism-based, Canis lupus familiaris; details: in vivo
Procedure, shortened: (§2)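 Four purpose-bred male beagle dogs, 11-19 kg, 15-18 months old. Dosed 0.5 mg/kg intravenously, or 2.0 mg/kg perorally by gavage using the same dosing solution as the iv dose. Blood was sampled at set times from predose to 4 h postdose and assayed by LC-MS-MS. PK parameters were derived by noncompartmental analysis; half-lives are given as harmonic means.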

[4] = Half life period after intravenous administration (0.5 mg/kg) in dog was determined; format: ADME, organism-based, Canis lupus familiaris; details: in vivo; procedure, shortened: as §2
[5] = tmax in dog was determined; range 30-45; details: in vivo
Rattus norvegicus = species: Rattus norvegicus; test: Inhibitory activity against glucogon-stimulated glucose production from isolated primary rat hepatocytes; format: functional; details: hepatocyte
Procedure, shortened: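 Hepatocytes came from fed male Sprague-Dawley rats by two-step perfusion and were glycogen-loaded with 15 mM glucose and 10 nM insulin for 24 h. Cells were then given compound (0-1000 nM) plus 0.5 nM glucagon for 70 min in HEPES/bicarbonate buffer with 0.1% HSA, pH 7.4, 37 °C. Released glucose and glycogen were measured. Ki came from Schild analysis; mean ± SEM of four hepatocyte preparations.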

Glucagon receptor [6] = target: Glucagon receptor (Homo sapiens, UniProt P47871); test: In vitro binding affinity for recombinant human glucagon receptor (hGGR) in BHK cells; format: cell-based
Chain of Glucagon receptor (Homo sapiens, UniProt P47871) (P47871 whole entry): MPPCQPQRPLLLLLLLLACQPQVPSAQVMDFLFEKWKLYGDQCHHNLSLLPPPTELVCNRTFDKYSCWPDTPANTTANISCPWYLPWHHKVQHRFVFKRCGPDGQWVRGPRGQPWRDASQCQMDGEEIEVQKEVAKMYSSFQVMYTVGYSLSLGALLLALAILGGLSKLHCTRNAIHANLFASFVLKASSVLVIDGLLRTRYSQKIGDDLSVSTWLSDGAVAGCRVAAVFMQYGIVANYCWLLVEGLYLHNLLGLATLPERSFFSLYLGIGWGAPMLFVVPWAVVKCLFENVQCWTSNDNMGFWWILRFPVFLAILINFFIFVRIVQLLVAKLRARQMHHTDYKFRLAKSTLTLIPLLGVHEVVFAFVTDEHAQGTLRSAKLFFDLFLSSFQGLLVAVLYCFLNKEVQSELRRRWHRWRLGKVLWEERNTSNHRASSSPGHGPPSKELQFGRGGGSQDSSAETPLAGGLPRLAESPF
Procedure, shortened: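 Membranes (4 µg) from BHK cells expressing the cloned human glucagon receptor. Compounds were diluted in DMSO, and a glucagon standard curve was run. IC50 given as mean ± SD, n = 3.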

[7] = tmax after peroral administration (2 mg/kg) in dog was determined; range 30-45; format: ADME, organism-based, Canis lupus familiaris; details: in vivo, po; procedure, shortened: as §2
Glucagon receptor [8] = target: Glucagon receptor (Rattus norvegicus, UniProt P30082); test: as §1
Chain of Glucagon receptor (Rattus norvegicus, UniProt P30082) (P30082 whole entry): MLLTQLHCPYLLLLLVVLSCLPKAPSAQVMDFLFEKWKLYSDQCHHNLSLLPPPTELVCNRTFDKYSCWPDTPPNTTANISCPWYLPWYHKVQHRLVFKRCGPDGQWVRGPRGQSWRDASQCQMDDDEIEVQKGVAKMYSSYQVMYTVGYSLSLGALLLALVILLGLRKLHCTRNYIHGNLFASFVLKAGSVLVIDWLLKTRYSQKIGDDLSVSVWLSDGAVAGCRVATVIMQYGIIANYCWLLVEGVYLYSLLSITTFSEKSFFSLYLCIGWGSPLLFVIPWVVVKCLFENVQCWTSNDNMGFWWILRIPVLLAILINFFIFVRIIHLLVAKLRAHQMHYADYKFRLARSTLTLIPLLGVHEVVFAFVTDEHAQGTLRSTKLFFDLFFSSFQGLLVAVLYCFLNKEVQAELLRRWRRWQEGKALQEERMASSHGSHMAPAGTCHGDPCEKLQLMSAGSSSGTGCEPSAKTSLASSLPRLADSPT

Chain of Glucagon receptor (Rattus norvegicus) (P30082 whole entry): as above

Question: What does the source list for `Cc1cc(C)c(C)c(Cn2ccc3c(/C=N/NC(=O)c4ccc(O)c(C#N)c4)cccc32)c1C`?
Answer: Kb [1]: 0.38 nM; Metabolism [2]: 34 pmol/min/mg; bioavailability [3]: 15%; half-life [4]: 66.6 min; Tmax [5]: 30 min; Ki (Rattus norvegicus): 14 nM; IC50 (Glucagon receptor [6]): 2.3 nM; Tmax [7]: 30 min; IC50 (Glucagon receptor [8]): 0.43 nM
